Data reported in ChEMBL document CHEMBL1122285, “New myocardial imaging agents: stabilization of radioiodine as a terminal vinyl iodide moiety on tellurium fatty acids” (J Med Chem, 1983).
Where “and” joins values, the source holds several entries; their conditions need not be identical. Equal entries are not always repeated.

Legend:
Rattus norvegicus [1] = experiment: Tested for distribution of radioactivity of iodine 125 in blood of rat after 3 days of intravenous administration; assay type: ADME, organism-based; conditions: in vivo, 72 h
In short: (§1)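 Fischer 344 rats, four per time point, under ether anaesthesia. Each received ~8.6 μCi of 125I-labelled fatty acid (sp act ~20 mCi/mmol) by lateral tail vein in 0.5 mL 6% bovine serum albumin with 10% final ethanol, filtered before injection. Percent injected dose/g was calculated against injectate standards and reported as mean (range). Thyroid weight was taken as body weight × 7.5 mg/100 g.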

[2] = Tested for distribution of radioactivity of iodine 125 in kidney of rat after 60 min of intravenous administration; assay type: ADME; conditions: in vivo, 1 h; in short: as §1
Rattus norvegicus [3] = experiment: Tested for distribution of radioactivity of tellurium-123 in lungs of rat after 30 min of intravenous administration; assay type: ADME, organism-based, Lung; conditions: in vivo, 0.5 h
In short: (§2)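 123mTe-labelled fatty acid (sp act ~20 mCi/mmol), ~6.8–8.4 μCi per rat, was given by lateral tail vein in 0.5 mL 6% BSA with 10% final ethanol to ether-anaesthetised Fischer 344 rats, four per time point. Tissue activity is expressed as mean % injected dose/g (range) against injectate standards.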

Rattus norvegicus [4] = experiment: Tested for distribution of radioactivity of iodine 125 in lungs of rat after 30 min of intravenous administration; assay type: ADME, organism-based, Lung; conditions: in vivo, 0.5 h; in short: as §1
Rattus norvegicus [5] = experiment: Tested for distribution of radioactivity of iodine 125 in liver of rat after 30 min of intravenous administration; assay type: ADME, organism-based; conditions: in vivo, 0.5 h; in short: as §1
Rattus norvegicus [6] = experiment: Tested for distribution of radioactivity in heart of rat after 2 hours of intravenous administration; assay type: ADME, organism-based; conditions: in vivo; in short: as §1
Rattus norvegicus [7] = experiment: Tested for distribution of radioactivity of tellurium-123 in lungs of rat after 5 min of intravenous administration; assay type: ADME, organism-based, Lung; conditions: in vivo; in short: as §2
Rattus norvegicus [8] = experiment: Tested for distribution of radioactivity of tellurium-123 in blood of rat after 30 min of intravenous administration; assay type: ADME, organism-based; conditions: in vivo, 0.5 h; in short: as §2
Rattus norvegicus [9] = experiment: Tested for distribution of radioactivity of iodine 125 in lungs of rat after 3 days of intravenous administration; assay type: ADME, organism-based, Lung; conditions: in vivo, 72 h; in short: as §1
Rattus norvegicus [10] = experiment: Tested for distribution of radioactivity of iodine 125 in lungs of rat after 60 min of intravenous administration; assay type: ADME, organism-based, Lung; conditions: in vivo, 1 h; in short: as §1
Rattus norvegicus [11] = experiment: Tested for distribution of radioactivity of tellurium-123 in liver of rat after 60 min of intravenous administration; assay type: ADME, organism-based; conditions: in vivo, 1 h; in short: as §2
Rattus norvegicus [12] = experiment: Tested for distribution of radioactivity of iodine 125 in kidney of rat after 4 hours of intravenous administration; assay type: ADME, organism-based; conditions: in vivo; in short: as §1
Rattus norvegicus [13] = experiment: Tested for distribution of radioactivity of tellurium-123 in kidney of rat after 5 min of intravenous administration; assay type: ADME, organism-based; conditions: in vivo; in short: as §2
Rattus norvegicus [14] = experiment: Tested for distribution of radioactivity of iodine 125 in kidney of rat after 2 hours of intravenous administration; assay type: ADME, organism-based; conditions: in vivo; in short: as §1
Rattus norvegicus [15] = experiment: Tested for distribution of radioactivity of iodine 125 in liver of rat after 60 min of intravenous administration; assay type: ADME, organism-based; conditions: in vivo, 1 h; in short: as §1
Rattus norvegicus [16] = experiment: Tested for distribution of radioactivity of tellurium-123 in blood of rat after 60 min of intravenous administration; assay type: ADME, organism-based; conditions: in vivo, 1 h; in short: as §2
Rattus norvegicus [17] = experiment: Tested for distribution of radioactivity iodine 125 in heart of rat after 60 min of intravenous administration; assay type: ADME, organism-based; conditions: in vivo, 1 h; in short: as §1
Rattus norvegicus [18] = experiment: Tested for distribution of radioactivity of tellurium-123 in kidney of rat after 30 min of intravenous administration; assay type: ADME, organism-based; conditions: in vivo, 0.5 h; in short: as §2
Rattus norvegicus [19] = experiment: Tested for distribution of radioactivity of iodine 125 in kidney of rat after 3 days of intravenous administration; assay type: ADME, organism-based; conditions: in vivo, 72 h; in short: as §1
Rattus norvegicus [20] = experiment: Tested for distribution of radioactivity of tellurium-123 in blood of rat after 5 min of intravenous administration; assay type: ADME, organism-based; conditions: in vivo; in short: as §2
Rattus norvegicus [21] = experiment: Tested for distribution of radioactivity iodine 125 in heart of rat after 3 days intravenous administration; assay type: ADME, organism-based; conditions: in vivo, 72 h; in short: as §1
Rattus norvegicus [22] = experiment: Tested for distribution of radioactivity of iodine 125 in blood of rat after 60 min of intravenous administration; assay type: ADME, organism-based; conditions: in vivo, 1 h; in short: as §1
Rattus norvegicus [23] = experiment: Tested for distribution of radioactivity of tellurium-123 in liver of rat after 30 min of intravenous administration; assay type: ADME, organism-based; conditions: in vivo, 0.5 h; in short: as §2
Rattus norvegicus [24] = experiment: Tested for distribution of radioactivity of iodine 125 in lungs of rat after 5 min of intravenous administration; assay type: ADME, organism-based, Lung; conditions: in vivo; in short: as §1
Rattus norvegicus [25] = experiment: Tested for distribution of radioactivity of iodine 125 in lungs of rat after 2 hours of intravenous administration; assay type: ADME, organism-based, Lung; conditions: in vivo; in short: as §1
Rattus norvegicus [26] = experiment: Tested for distribution of radioactivity of iodine 125 in kidney of rat after 5 min of intravenous administration; assay type: ADME, organism-based; conditions: in vivo; in short: as §1
Rattus norvegicus [27] = experiment: Tested for distribution of radioactivity of iodine 125 in liver of rat after 2 hr of intravenous administration; assay type: ADME, organism-based; conditions: in vivo; in short: as §1
Rattus norvegicus [28] = experiment: Tested for distribution of radioactivity of iodine 125 in liver of rat after 5 min of intravenous administration; assay type: ADME, organism-based; conditions: in vivo; in short: as §1
Rattus norvegicus [29] = experiment: Tested for distribution of radioactivity of tellurium-123 in heart of rat after 30 min of intravenous administration; assay type: ADME, organism-based; conditions: in vivo, 0.5 h; in short: as §2
Rattus norvegicus [30] = experiment: Tested for distribution of radioactivity of tellurium-123 in kidney of rat after 60 min of intravenous administration; assay type: ADME, organism-based; conditions: in vivo, 1 h; in short: as §2
Rattus norvegicus [31] = experiment: Tested for distribution of radioactivity of iodine 125 in blood of rat after 4 hours of intravenous administration; assay type: ADME, organism-based; conditions: in vivo; in short: as §1
Rattus norvegicus [32] = experiment: Tested for distribution of radioactivity iodine 125 in heart of rat after 4 hours of intravenous administration; assay type: ADME, organism-based; conditions: in vivo; in short: as §1
Rattus norvegicus [33] = experiment: Tested for distribution of radioactivity of iodine 125 in thyroid of rat after 60 min of intravenous administration; assay type: ADME, organism-based, Thyroid gland; conditions: in vivo, 1 h; in short: as §1
Rattus norvegicus [34] = experiment: Tested for distribution of radioactivity of iodine 125 in blood of rat after 2 hour of intravenous administration; assay type: ADME, organism-based; conditions: in vivo; in short: as §1
Rattus norvegicus [35] = experiment: Tested for distribution of radioactivity of iodine 125 in kidney of rat after 30 min of intravenous administration; assay type: ADME, organism-based; conditions: in vivo, 0.5 h; in short: as §1
Rattus norvegicus [36] = experiment: Tested for distribution of radioactivity of iodine 125 in thyroid of rat after 30 min of intravenous administration; assay type: ADME, organism-based, Thyroid gland; conditions: in vivo, 0.5 h; in short: as §1
Rattus norvegicus [37] = experiment: Tested for distribution of radioactivity of tellurium-123 in heart of rat after 5 min of intravenous administration; assay type: ADME, organism-based; conditions: in vivo; in short: as §2
Rattus norvegicus [38] = experiment: Tested for distribution of radioactivity iodine 125 in heart of rat after 30 min of intravenous administration (value in parentheses indicates range); assay type: ADME, organism-based; conditions: in vivo, 0.5 h; in short: as §1
Rattus norvegicus [39] = experiment: Tested for distribution of radioactivity of tellurium-123 in lungs of rat after 60 min of intravenous administration; assay type: ADME, organism-based, Lung; conditions: in vivo, 1 h; in short: as §2
Rattus norvegicus [40] = experiment: Tested for distribution of radioactivity of iodine 125 in liver of rat after 4 hr of intravenous administration; assay type: ADME, organism-based; conditions: in vivo; in short: as §1
Rattus norvegicus [41] = experiment: Tested for distribution of radioactivity of iodine 125 in liver of rat after 3 days of intravenous administration; assay type: ADME, organism-based; conditions: in vivo, 72 h; in short: as §1
Rattus norvegicus [42] = experiment: Tested for distribution of radioactivity of tellurium-123 in liver of rat after 5 min of intravenous administration; assay type: ADME, organism-based; conditions: in vivo; in short: as §2
Rattus norvegicus [43] = experiment: Tested for distribution of radioactivity of iodine 125 in thyroid of rat after 5 min of intravenous administration; assay type: ADME, organism-based, Thyroid gland; conditions: in vivo; in short: as §1
Rattus norvegicus [44] = experiment: Tested for distribution of radioactivity of iodine 125 in heart of rat after 5 min of intravenous administration; assay type: ADME, organism-based; conditions: in vivo; in short: as §1
Rattus norvegicus [45] = experiment: Tested for distribution of radioactivity of iodine 125 in blood of rat after 30 min of intravenous administration; assay type: ADME, organism-based; conditions: in vivo, 0.5 h; in short: as §1
Rattus norvegicus [46] = experiment: Tested for distribution of radioactivity of iodine 125 in blood of rat after 5 min of intravenous administration; assay type: ADME, organism-based; conditions: in vivo; in short: as §1
Rattus norvegicus [47] = experiment: Tested for distribution of radioactivity of tellurium-123 in heart of rat after 60 min of intravenous administration; assay type: ADME, organism-based; conditions: in vivo, 1 h; in short: as §2

O=C(O)CCCCCCCCCCC[Te]CCC/C=C\I
Injected dose/g (Rattus norvegicus [1]): 0.03% | Injected dose/g [2]: 1.15% | Injected dose/g (Rattus norvegicus [3]): 1.03% | Injected dose/g (Rattus norvegicus [4]): 0.89% | Injected dose/g (Rattus norvegicus [5]): 5.32% | Injected dose/g (Rattus norvegicus [6]): 1.03% | Injected dose/g (Rattus norvegicus [7]): 0.91% | Injected dose/g (Rattus norvegicus [8]): 0.84% | Injected dose/g (Rattus norvegicus [9]): 0.1% | Injected dose/g (Rattus norvegicus [10]): 1.02% | Injected dose/g (Rattus norvegicus [11]): 4.49% | Injected dose/g (Rattus norvegicus [12]): 0.93% | Injected dose/g (Rattus norvegicus [13]): 1.46% and 1.54% | Injected dose/g (Rattus norvegicus [14]): 0.96% | Injected dose/g (Rattus norvegicus [15]): 4.39% | Injected dose/g (Rattus norvegicus [16]): 0.95% | Injected dose/g (Rattus norvegicus [17]): 1.81% | Injected dose/g (Rattus norvegicus [18]): 1.73% and 1.62% | Injected dose/g (Rattus norvegicus [19]): 0.08% | Injected dose/g (Rattus norvegicus [20]): 0.32% and 0.25% | Injected dose/g (Rattus norvegicus [21]): 0.09% | Injected dose/g (Rattus norvegicus [22]): 0.69% | Injected dose/g (Rattus norvegicus [23]): 5.53% | Injected dose/g (Rattus norvegicus [24]): 0.92% | Injected dose/g (Rattus norvegicus [25]): 0.81% | Injected dose/g (Rattus norvegicus [26]): 1.01% | Injected dose/g (Rattus norvegicus [27]): 2.45% | Injected dose/g (Rattus norvegicus [28]): 8.78% | Injected dose/g (Rattus norvegicus [29]): 1.98% | Injected dose/g (Rattus norvegicus [30]): 1.85% | Injected dose/g (Rattus norvegicus [31]): 0.65% | Injected dose/g (Rattus norvegicus [32]): 0.76% | Injected dose/g (Rattus norvegicus [33]): 13.41% | Injected dose/g (Rattus norvegicus [34]): 0.68% | Injected dose/g (Rattus norvegicus [35]): 1.04% | Injected dose/g (Rattus norvegicus [36]): 5.64% | Injected dose/g (Rattus norvegicus [37]): 2.09% | Injected dose/g (Rattus norvegicus [38]): 1.52% | Injected dose/g (Rattus norvegicus [39]): 1% and 1.49% | Injected dose/g (Rattus norvegicus [40]): 1.95% | Injected dose/g (Rattus norvegicus [41]): 0.09% | Injected dose/g (Rattus norvegicus [42]): 7.78% and 8.26% | Injected dose/g (Rattus norvegicus [43]): 1.62% | Injected dose/g (Rattus norvegicus [44]): 1.46% | Injected dose/g (Rattus norvegicus [45]): 0.61% | Injected dose/g (Rattus norvegicus [46]): 0.15% | Injected dose/g (Rattus norvegicus [47]): 1.92% and 0.83%
